Reference: ChEMBL document CHEMBL1817572, “New, potent, selective, and short-acting peptidic V1a receptor agonists” (J Med Chem, 2011)
Numbered stars: 1 amine (or outer) side, 2 acyl side, 3 side chain; on linkers, the order of the positions; unused ones are H or OH. Bridge positions count the residues as written; N and C are the ends. Square brackets hold non-standard residues; d marks the D form. Peptide text beside a SMILES is read from it. Orn(Me) = CN(CCC[C@H](N[*:1])C(=O)[*:2])[*:3]; Orn(iPr) = CC(C)NCCC[C@H](N)C(=O)O; Orn(Pr) = CCCNCCC[C@H](N)C(=O)O; Orn = NCCC[C@H](N)C(=O)O; Dab = NCC[C@H](N)C(=O)O

Experiments:
Vasopressin V1b receptor = molecular target: T1, Vasopressin V1b receptor (Homo sapiens, UniProt P47901); assay: Agonist activity at recombinant human vasopressin V1b receptor expressed in Flp-In-293 cells by luciferase reporter gene assay; assay type: functional, cell-based; conditions: read-out: EC50
T1 sequence (P47901 whole entry): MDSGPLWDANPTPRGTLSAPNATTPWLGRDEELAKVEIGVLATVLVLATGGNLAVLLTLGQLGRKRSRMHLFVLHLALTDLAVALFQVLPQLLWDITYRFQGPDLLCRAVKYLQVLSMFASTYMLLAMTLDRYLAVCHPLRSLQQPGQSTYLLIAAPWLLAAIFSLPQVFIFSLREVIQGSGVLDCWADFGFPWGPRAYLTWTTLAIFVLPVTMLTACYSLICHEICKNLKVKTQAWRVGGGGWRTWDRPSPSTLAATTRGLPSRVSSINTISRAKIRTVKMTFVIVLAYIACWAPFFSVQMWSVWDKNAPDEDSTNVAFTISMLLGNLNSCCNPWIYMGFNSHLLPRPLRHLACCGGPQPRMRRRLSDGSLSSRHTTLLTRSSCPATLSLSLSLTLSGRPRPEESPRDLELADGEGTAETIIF
Method in brief: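 Reporter gene assays in HEK293 cells transiently cotransfected with V1a (human or rat) or human V2 receptor vector plus NFAT-luciferase (V1a) or CRE-luciferase (V2) reporter; V1b in Flp-In-293 stably expressing receptor, OT in CHO-K1 stably expressing receptor, both transiently transfected with NFAT-luciferase. Two days post-transfection, peptides added for 5 h at 37 °C, lysis with luciferin, luminescence read.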

Vasopressin V2 receptor [1] = molecular target: T2, Vasopressin V2 receptor (Homo sapiens, UniProt P30518); assay: Partial agonist activity at recombinant human vasopressin V2 receptor expressed in HEK293 cells by luciferase reporter gene assay; assay type: functional, cell-based
Method in brief: (§1)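 Same luciferase reporter systems (OT in stable CHO-K1, V1b in stable Flp-In-293, each with transient NFAT-luciferase; V1a in HEK293 with NFAT-luciferase, V2 in HEK293 with CRE-luciferase). Peptides added for 5 h at 37 °C two days post-transfection, luminescence read. Partial agonism means efficacy <70%.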

[2] = molecular target: T3, Oxytocin receptor (Homo sapiens) (UniProt P30559); assay: Partial agonist activity at human OT receptor expressed in CHO-K1 cells by luciferase reporter gene assay; assay type: functional, cell-based; method in brief: as §1
T3 sequence (whole entry): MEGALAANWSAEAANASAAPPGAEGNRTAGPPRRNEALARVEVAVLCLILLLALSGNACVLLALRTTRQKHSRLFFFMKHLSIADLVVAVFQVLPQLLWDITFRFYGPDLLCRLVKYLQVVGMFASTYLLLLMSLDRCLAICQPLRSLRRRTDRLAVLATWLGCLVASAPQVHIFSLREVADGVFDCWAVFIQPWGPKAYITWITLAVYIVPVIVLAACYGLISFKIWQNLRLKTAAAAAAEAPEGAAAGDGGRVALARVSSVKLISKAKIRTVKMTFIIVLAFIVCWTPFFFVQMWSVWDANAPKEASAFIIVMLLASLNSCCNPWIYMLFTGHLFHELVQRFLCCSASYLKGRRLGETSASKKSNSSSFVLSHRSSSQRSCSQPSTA

Vasopressin V1a receptor [3] = molecular target: Vasopressin V1a receptor (Homo sapiens, UniProt P37288); assay: Agonist activity at recombinant human vasopressin V1a receptor expressed in HEK293 cells by luciferase reporter gene assay; assay type: functional, cell-based; conditions: read-out: EC50
Homo sapiens [4] = species: Homo sapiens; assay: Selectivity ratio of EC50 for human vasopressin V1b receptor to EC50 for human vasopressin V1a receptor
Homo sapiens [5] = species: Homo sapiens; assay: Selectivity ratio of EC50 for human oxytocin receptor to EC50 for human vasopressin V1a receptor
[6] = molecular target: Vasopressin V1a/V2 (Homo sapiens) (UniProt P30518+P37288); assay: Selectivity ratio of EC50 for human vasopressin V2 receptor to EC50 for human vasopressin V1a receptor
Oxytocin receptor = molecular target: T4, Oxytocin receptor (Homo sapiens, UniProt P30559); assay: Agonist activity at human OT receptor expressed in CHO-K1 cells by luciferase reporter gene assay; assay type: functional, cell-based
T4 sequence (P30559 whole entry): T3 sequence (whole entry)

Vasopressin V2 receptor [7] = molecular target: T2, Vasopressin V2 receptor; assay: Agonist activity at recombinant human vasopressin V2 receptor expressed in HEK293 cells by luciferase reporter gene assay; assay type: functional, cell-based
Vasopressin V1a receptor [8] = molecular target: Vasopressin V1a receptor (Rattus norvegicus, UniProt P30560); assay: Agonist activity at recombinant rat vasopressin V1a receptor expressed in HEK293 cells by luciferase reporter gene assay; assay type: functional, cell-based; conditions: read-out: EC50
Rattus norvegicus [9] = assay: Vasoconstriction in Wistar rat assessed as decay in vasopressive duration of action at 0.3 nmol/kg, iv bolus measured over 10 sec interval; assay type: functional; parameters: unit not given here
Rattus norvegicus [10] = assay: Vasoconstriction in Wistar rat assessed as assessed as decay in vasopressive duration of action at 3 nmol/kg, iv bolus measured over 10 sec interval; assay type: functional
Method in brief: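 Fasted male Wistar rats (206–340 g) under isoflurane, then thiobutabarbital 150 mg/kg ip, ventilated, 37–38 °C, with carotid pressure and jugular dosing. Dibenamine 1.8 mg/rat iv pretreatment. Sequence: iv boluses (0.5 mL/kg) of heparinized vehicle, then two reference doses of 0.1 nmol/kg, then two test doses; one matches the reference diastolic pressure rise. Relative duration = reference decay rate / test decay rate; mean ± SEM.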

Sequence of Vasopressin V1a receptor (Homo sapiens, UniProt P37288) (P37288 whole entry): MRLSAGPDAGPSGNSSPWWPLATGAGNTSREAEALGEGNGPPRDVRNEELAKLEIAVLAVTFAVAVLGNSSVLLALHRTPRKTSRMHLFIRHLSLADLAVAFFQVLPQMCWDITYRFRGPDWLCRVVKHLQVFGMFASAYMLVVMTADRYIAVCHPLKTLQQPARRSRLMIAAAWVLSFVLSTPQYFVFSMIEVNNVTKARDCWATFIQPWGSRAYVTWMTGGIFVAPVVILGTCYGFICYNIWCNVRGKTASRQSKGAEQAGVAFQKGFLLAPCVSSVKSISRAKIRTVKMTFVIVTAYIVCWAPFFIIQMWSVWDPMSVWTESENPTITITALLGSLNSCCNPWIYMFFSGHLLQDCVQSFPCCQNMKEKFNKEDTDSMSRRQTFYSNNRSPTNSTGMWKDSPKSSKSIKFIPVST
Sequence of Vasopressin V1a receptor (Rattus norvegicus, UniProt P30560) (P30560 whole entry): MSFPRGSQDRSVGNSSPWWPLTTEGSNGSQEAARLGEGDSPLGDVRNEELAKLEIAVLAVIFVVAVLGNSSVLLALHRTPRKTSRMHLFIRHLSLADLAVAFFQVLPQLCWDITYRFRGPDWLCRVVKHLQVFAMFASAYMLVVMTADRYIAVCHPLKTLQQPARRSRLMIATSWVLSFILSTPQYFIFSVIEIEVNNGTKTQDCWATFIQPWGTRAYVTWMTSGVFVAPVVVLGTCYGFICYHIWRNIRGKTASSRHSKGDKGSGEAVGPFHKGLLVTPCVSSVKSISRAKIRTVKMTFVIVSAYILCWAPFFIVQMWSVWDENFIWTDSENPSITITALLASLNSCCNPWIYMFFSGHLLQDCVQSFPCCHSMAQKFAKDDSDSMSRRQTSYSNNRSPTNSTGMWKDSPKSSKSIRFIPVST
T2 sequence (P30518 whole entry): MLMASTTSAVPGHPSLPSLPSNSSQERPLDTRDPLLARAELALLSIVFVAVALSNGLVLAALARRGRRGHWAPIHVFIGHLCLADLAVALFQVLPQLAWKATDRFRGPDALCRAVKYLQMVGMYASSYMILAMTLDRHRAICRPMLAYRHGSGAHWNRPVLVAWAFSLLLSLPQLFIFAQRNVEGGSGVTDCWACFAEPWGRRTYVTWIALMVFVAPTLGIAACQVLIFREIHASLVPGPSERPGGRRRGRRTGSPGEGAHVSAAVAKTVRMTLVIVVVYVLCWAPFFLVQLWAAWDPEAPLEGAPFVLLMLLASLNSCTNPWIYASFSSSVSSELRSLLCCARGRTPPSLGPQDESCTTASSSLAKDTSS
Sequence of Vasopressin V1a/V2 (Homo sapiens) (P30518 whole entry, looked up): as the sequence (P30518 whole entry) above
Sequence of Vasopressin V1a/V2 (Homo sapiens) (P37288 whole entry, looked up): as the sequence (P37288 whole entry) above

SMILES	Efficacy (Vasopressin V2 receptor [1]) [%]	EC50 (Oxytocin receptor; cho-k1, read-out: EC50) [nM]	EC50 (Oxytocin receptor; read-out: pEC50 (converted)) [nM]	EC50 (Vasopressin V2 receptor [7]; hek293, read-out: EC50) [nM]	EC50 (Vasopressin V2 receptor [7]; read-out: pEC50 (converted)) [nM]	EC50 (Vasopressin V1b receptor) [nM]	Efficacy [2] [%]	EC50 (Vasopressin V1a receptor [3]) [nM]	Ratio EC50 (Homo sapiens [4])	Ratio EC50 (Homo sapiens [5])	Ratio EC50 [6]	EC50 (Oxytocin receptor; read-out: EC50) [nM]	EC50 (Vasopressin V2 receptor [7]; read-out: EC50) [nM]	EC50 (Vasopressin V1a receptor [8]) [nM]	Time (Rattus norvegicus [9])	Time (Rattus norvegicus [10]) [unitless ratio]
CC[C@H](C)[C@@H]1NC(=O)[C@H](Cc2ccccc2)NC(=O)[C@@H](N)CSSC[C@@H](C(=O)N2CCC[C@H]2C(=O)N[C@@H](CCCNC)C(=O)NCC(N)=O)NC(=O)[C@H](CC(N)=O)NC(=O)[C@H](CCC(N)=O)NC1=O (H-CFIQNCP[Orn(Me)]G-NH2; disulfide 1-6)						74	< 70	0.26	280	61	500	16	130	0.29	2.6	
CCCNCCC[C@H](NC(=O)[C@@H]1CCCN1C(=O)[C@@H]1CSSC[C@H](N)C(=O)N[C@@H](Cc2ccccc2)C(=O)N[C@@H]([C@@H](C)CC)C(=O)N[C@@H](CCC(N)=O)C(=O)N[C@@H](CC(N)=O)C(=O)N1)C(=O)NCC(N)=O (H-CFIQNCP[Orn(Pr)]G-NH2; disulfide 1-6)						38		0.21	180	150	660	32	140	0.1	1.9	
CC[C@H](C)[C@@H]1NC(=O)[C@H](Cc2ccccc2)NC(=O)[C@@H](N)CSSC[C@@H](C(=O)N2CCC[C@H]2C(=O)N[C@@H](CCCNC(C)C)C(=O)NCC(N)=O)NC(=O)[C@H](CC(N)=O)NC(=O)[C@H](CCCC(N)=O)NC1=O [SELEPRESSIN]	< 70		1100			340	< 70	2.4	140	450	1100	1100	2700	0.55	1.4	

More lines, main results first:

Efficacy (Vasopressin V2 receptor [1]) [%]	EC50 (Oxytocin receptor; cho-k1, read-out: EC50) [nM]	EC50 (Oxytocin receptor; read-out: pEC50 (converted)) [nM]	EC50 (Vasopressin V2 receptor [7]; hek293, read-out: EC50) [nM]	EC50 (Vasopressin V2 receptor [7]; read-out: pEC50 (converted)) [nM]	SMILES	EC50 (Vasopressin V1b receptor) [nM]	Efficacy [2] [%]	EC50 (Vasopressin V1a receptor [3]) [nM]	Ratio EC50 (Homo sapiens [4])	Ratio EC50 (Homo sapiens [5])	Ratio EC50 [6]	EC50 (Oxytocin receptor; read-out: EC50) [nM]	EC50 (Vasopressin V2 receptor [7]; read-out: EC50) [nM]	EC50 (Vasopressin V1a receptor [8]) [nM]	Time (Rattus norvegicus [9])	Time (Rattus norvegicus [10]) [unitless ratio]
< 70					CC[C@H](C)[C@@H]1NC(=O)[C@H](Cc2ccccc2)NC(=O)[C@@H](N)CSSC[C@@H](C(=O)N2CCC[C@H]2C(=O)N[C@@H](CCCNC(C)C)C(=O)NCC(N)=O)NC(=O)[C@H](CC(N)=O)NC(=O)[C@H](CC(N)=O)NC1=O (H-CFINNCP[Orn(iPr)]G-NH2; disulfide 1-6)	250	< 70	1.4	170	78	2600	110	3700			
< 70	> 10000	> 10000			CCNC(=O)C[C@@H]1NC(=O)[C@H]([C@@H](C)CC)NC(=O)[C@H](Cc2ccccc2)NC(=O)[C@@H](N)CSSC[C@@H](C(=O)N2CCC[C@H]2C(=O)N[C@@H](CCN)C(=O)NCC(N)=O)NC(=O)[C@H](CC(N)=O)NC1=O (H-CFID(NHEt)NCP[Dab]G-NH2; disulfide 1-6)	21		2.7	7.7	> 3700	590		1600	4.8		1.3
	> 10000	> 10000	> 10000	> 10000	CC[C@H](C)[C@@H]1NC(=O)[C@H](Cc2ccccc2)NC(=O)[C@@H](N)CSSC[C@@H](C(=O)N2CCC[C@H]2C(=O)N[C@@H](CCCN)C(=O)NCC(N)=O)NC(=O)[C@H](CC(N)=O)NC(=O)[C@H](CC(N)=O)NC1=O (H-CFINNCP[Orn]G-NH2; disulfide 1-6)	29		1.4	20	> 7100	> 7100			8.2		1.4
